ChEMBL document CHEMBL1154778, “Synthesis and biological evaluation of C-5 methyl substituted 4-arylthio and 4-aryloxy-3-Iodopyridin-2(1H)-one type anti-HIV agents” (J Med Chem, 2009)

Columns and labels:
[1] = test system: Human immunodeficiency virus 1; experiment: Antiviral activity against HIV1 HXB2 harboring Y188L mutant reverse transcriptase infected in human MT4 cells after 5 days by MTT assay; type: functional, organism-based; conditions: Human immunodeficiency virus 1, HXB2, MT4, 120 h
Method in brief: (§1)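 Mutant viruses were made by recombining the mutant PR-RT sequence into a PR-RT-deleted HIV-1 HXB2 proviral clone. MT4 cells were grown in RPMI 1640 with 10% FCS and antibiotics. Virus at 200 CCID50/well and 30000 cells/well were incubated with varied compound concentrations for 5 days at 37 °C, 5% CO2. MTT viability gave IC50, the concentration giving 50% infection versus the drug-free control.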

[2] = test system: Human immunodeficiency virus 1; experiment: Antiviral activity against HIV-1 LAI harboring wild type reverse transcriptase infected in human MT4 cells after 5 days by MTT assay; type: functional, organism-based; conditions: Human immunodeficiency virus 1, LAI, MT4, 120 h
Method in brief: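 MT4 cells were kept in RPMI 1640 with 10% fetal calf serum and antibiotics at 37 °C, 5% CO2. A range of compound concentrations was incubated with HIV-1 LAI at 200 CCID50/well and 30000 MT4 cells/well for 5 days at 37 °C. Cell viability was read by MTT, and IC50 was the concentration giving 50% infection versus the drug-free control.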

[3] = test system: Human immunodeficiency virus 1; experiment: Antiviral activity against HIV1 HXB2 harboring Y181C mutant reverse transcriptase infected in human MT4 cells after 5 days by MTT assay; type: functional, organism-based; conditions: Human immunodeficiency virus 1, HXB2, MT4, 120 h; method in brief: as §1
[4] = Selectivity index, ratio of CC50 for human MT4 cells to IC50 for HIV-1 LAI harboring wild type reverse transcriptase infected in human MT4 cells; type: functional
Method in brief: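 Cytotoxicity was measured in mock-infected MT4 cultures (30000 cells/well) given the same compound concentration range, run in parallel with the infected cultures for 5 days at 37 °C, 5% CO2, with MTT viability. CC50 was the concentration reducing viability by 50% versus the drug-free control. SI was CC50 divided by IC50 against HIV-1 LAI.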

[5] = test system: Human immunodeficiency virus 1; experiment: Antiviral activity against HIV1 HXB2 harboring K103N mutant reverse transcriptase infected in human MT4 cells after 5 days by MTT assay; type: functional, organism-based; conditions: Human immunodeficiency virus 1, HXB2, MT4, 120 h; method in brief: as §1

Row | SMILES | IC50 [1] [nM] | IC50 [2] [nM] | IC50 [3] [nM] | Ratio CC50/IC50 [4] | IC50 [5] [nM]
1 | Cc1cc(C)cc(Oc2c(COCCO)c(C)[nH]c(=O)c2I)c1 | 501 | 1.99 | 31.6 | >50119 | 39.8
2 | CCOC(=O)CC1CN(Cc2c(C)[nH]c(=O)c(I)c2Sc2cc(C)cc(C)c2)CCO1 (stereo not given) | 50 | 2.51 | 25.1 | 25119 | 0.62
3 | CCOC(=O)CC1CN(Cc2c(C)[nH]c(=O)c(I)c2Oc2cc(C)cc(C)c2)CCO1 (stereo not given) | 50.1 | 6.3 | 25.1 | >15849 | 1.99
4 | Cc1cc(C)cc(Sc2c(CN(C)CCC#N)c(C)[nH]c(=O)c2I)c1 | 1000 | 2.51 | 63 | >31623 | 6.3
5 | Cc1cc(C)cc(Oc2c(CN3CCCC(C#N)C3)c(C)[nH]c(=O)c2I)c1 (stereo not given) | 199 | 3.98 | 31.6 | 19953 | 6.3
6 | Cc1cc(C)cc(Oc2c(COCC3CCCO3)c(C)[nH]c(=O)c2I)c1 (stereo not given) | 501 | 7.94 | 39.8 | >12589 | 31.6
7 | Cc1cc(C)cc(Oc2c(CN3CCC(OC(N)=O)CC3)c(C)[nH]c(=O)c2I)c1 | 50.1 | 6.3 | 25.1 | 7943 | 1.99
8 | Cc1cc(C)cc(Sc2c(CN3CCC(O)CC3)c(C)[nH]c(=O)c2I)c1 | 3980 | 5.01 | 316 | >19953 | 12.5
9 | Cc1cc(C)cc(Oc2c(Cn3cncc3C)c(C)[nH]c(=O)c2I)c1 | 125 | 5.01 | 31.6 | >19952 | 10
10 | Cc1cc(C)cc(Oc2c(CN3CCSC3)c(C)[nH]c(=O)c2I)c1 | 251 | 6.3 | 39.8 | >15848 | 15.8
11 | CCSCc1c(C)[nH]c(=O)c(I)c1Sc1cc(C)cc(C)c1 | 630 | 3.16 | 31.6 | >15849 | 5.01
12 | Cc1cc(C)cc(Sc2c(CN3CCOCC3)c(C)[nH]c(=O)c2I)c1 | 158 | 1.25 | 31.6 | 7943 | 1.25
13 | COC1CCCN(Cc2c(C)[nH]c(=O)c(I)c2Sc2cc(C)cc(C)c2)C1 (stereo not given) | 125 | 5.01 | 25.1 | >19953 | 3.16
14 | COCCOCc1c(C)[nH]c(=O)c(I)c1Oc1cc(C)cc(C)c1 | 158 | 1.58 | 10 | >63096 | 50.1
15 | Cc1cc(C)cc(Oc2c(CN3CCSCC3)c(C)[nH]c(=O)c2I)c1 | 125 | 6.3 | 39.8 | >15849 | 7.94
16 | Cc1cc(C)cc(Oc2c(COCc3ccc(F)cc3)c(C)[nH]c(=O)c2I)c1 | 79.4 | 7.94 | 25.1 | >12589 | 7.94
17 | Cc1cc(C)cc(Oc2c(CO)c(C)[nH]c(=O)c2I)c1 | 3160 | 5 | 158 | >19953 | 158

Row | SMILES | IC50 [1] [nM] | IC50 [2] [nM] | IC50 [3] [nM] | Ratio CC50/IC50 [4] | IC50 [5] [nM]
18 | Cc1cc(C)cc(Oc2c(CSC(C)C)c(C)[nH]c(=O)c2I)c1 | 316 | 5 | 39.8 | >19953 | 12.5
19 | CCOCc1c(C)[nH]c(=O)c(I)c1Oc1cc(C)cc(C)c1 | 125 | 0.63 | 6.3 | >158489 | 6.3
20 | CCS(=O)(=O)Cc1c(C)[nH]c(=O)c(I)c1Oc1cc(C)cc(C)c1 | 794 | 7.94 | 158 | >12589 | 39.8
21 | Cc1cc(C)cc(Sc2c(CSc3nccs3)c(C)[nH]c(=O)c2I)c1 | 3160 | 5.01 | 199 | 15849 | 7.94
22 | Cc1cc(C)cc(Sc2c(Cc3ccc[nH]3)c(C)[nH]c(=O)c2I)c1 | 50.1 | 3.98 | 10 | >25119 | 0.5
23 | Cc1cc(C)cc(Sc2c(Cn3ncnc3C)c(C)[nH]c(=O)c2I)c1 | 316 | 1.99 | 31.6 | >12589 | 15.8
24 | Cc1cc(C)cc(Sc2c(Cn3cnc(C)c3/C=N/O)c(C)[nH]c(=O)c2I)c1 | 3160 | 6.3 | 1260 | >15849 | 158
25 | Cc1cc(C)cc(Oc2c(CN3CC=CC3)c(C)[nH]c(=O)c2I)c1 | 125 | 3.98 | 50.1 | 15848 | 7.94
26 | Cc1cc(C)cc(Sc2c(CN3CCOC(CC#N)C3)c(C)[nH]c(=O)c2I)c1 (stereo not given) | 100 | 1.58 | 25.1 | 25119 | 1
27 | Cc1cc(C)cc(Sc2c(Cn3cnc(C)c3C#N)c(C)[nH]c(=O)c2I)c1 | 100 | 1.25 | 31.6 | >79433 | 1.25
28 | COC1CCCN(Cc2c(C)[nH]c(=O)c(I)c2Oc2cc(C)cc(C)c2)C1 (stereo not given) | 39.8 | 6.3 | 15.8 | >15849 | 6.3
29 | COCC1CN(Cc2c(C)[nH]c(=O)c(I)c2Sc2cc(C)cc(C)c2)CCO1 (stereo not given) | 125 | 1.25 | 25.1 | >50119 | 1
30 | Cc1cc(C)cc(Oc2c(Cn3ccnn3)c(C)[nH]c(=O)c2I)c1 | 79.4 | 2.51 | 31.6 | >39810 | 7.94
31 | Cc1cc(C)cc(Sc2c(CSCc3cccs3)c(C)[nH]c(=O)c2I)c1 | 794 | 10 | 39.8 | >10000 | 10
32 | Cc1cc(C)cc(Oc2c(Cn3cncc3-c3ccccc3)c(C)[nH]c(=O)c2I)c1 | 31.6 | 6.3 | 31.6 | >15858 | 7.94
33 | Cc1cc(C)cc(Oc2c(CN3CCOC(CC#N)C3)c(C)[nH]c(=O)c2I)c1 (stereo not given) | 100 | 6.3 | 31.6 | >15849 | 6.3
